Positions of bridges follow the written chain, without caps; N, C: chain ends. Residues, ends and D or L forms follow the SMILES beside them.
Target: Sodium channel protein type 5 subunit alpha (Homo sapiens, UniProt Q14524)
Test: Inhibition of human Nav1.5 expressed in HEK293 cells assessed as inward peak current by ion-works quattro patch clamp electrophysiology method
Type: cell-based
How it was run: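 Stable HEK293 line expressing human NaV1.5, recorded by population patch clamp on the IonWorks Quattro.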

Sodium channel protein type 5 subunit alpha, sequence (Q14524 whole entry): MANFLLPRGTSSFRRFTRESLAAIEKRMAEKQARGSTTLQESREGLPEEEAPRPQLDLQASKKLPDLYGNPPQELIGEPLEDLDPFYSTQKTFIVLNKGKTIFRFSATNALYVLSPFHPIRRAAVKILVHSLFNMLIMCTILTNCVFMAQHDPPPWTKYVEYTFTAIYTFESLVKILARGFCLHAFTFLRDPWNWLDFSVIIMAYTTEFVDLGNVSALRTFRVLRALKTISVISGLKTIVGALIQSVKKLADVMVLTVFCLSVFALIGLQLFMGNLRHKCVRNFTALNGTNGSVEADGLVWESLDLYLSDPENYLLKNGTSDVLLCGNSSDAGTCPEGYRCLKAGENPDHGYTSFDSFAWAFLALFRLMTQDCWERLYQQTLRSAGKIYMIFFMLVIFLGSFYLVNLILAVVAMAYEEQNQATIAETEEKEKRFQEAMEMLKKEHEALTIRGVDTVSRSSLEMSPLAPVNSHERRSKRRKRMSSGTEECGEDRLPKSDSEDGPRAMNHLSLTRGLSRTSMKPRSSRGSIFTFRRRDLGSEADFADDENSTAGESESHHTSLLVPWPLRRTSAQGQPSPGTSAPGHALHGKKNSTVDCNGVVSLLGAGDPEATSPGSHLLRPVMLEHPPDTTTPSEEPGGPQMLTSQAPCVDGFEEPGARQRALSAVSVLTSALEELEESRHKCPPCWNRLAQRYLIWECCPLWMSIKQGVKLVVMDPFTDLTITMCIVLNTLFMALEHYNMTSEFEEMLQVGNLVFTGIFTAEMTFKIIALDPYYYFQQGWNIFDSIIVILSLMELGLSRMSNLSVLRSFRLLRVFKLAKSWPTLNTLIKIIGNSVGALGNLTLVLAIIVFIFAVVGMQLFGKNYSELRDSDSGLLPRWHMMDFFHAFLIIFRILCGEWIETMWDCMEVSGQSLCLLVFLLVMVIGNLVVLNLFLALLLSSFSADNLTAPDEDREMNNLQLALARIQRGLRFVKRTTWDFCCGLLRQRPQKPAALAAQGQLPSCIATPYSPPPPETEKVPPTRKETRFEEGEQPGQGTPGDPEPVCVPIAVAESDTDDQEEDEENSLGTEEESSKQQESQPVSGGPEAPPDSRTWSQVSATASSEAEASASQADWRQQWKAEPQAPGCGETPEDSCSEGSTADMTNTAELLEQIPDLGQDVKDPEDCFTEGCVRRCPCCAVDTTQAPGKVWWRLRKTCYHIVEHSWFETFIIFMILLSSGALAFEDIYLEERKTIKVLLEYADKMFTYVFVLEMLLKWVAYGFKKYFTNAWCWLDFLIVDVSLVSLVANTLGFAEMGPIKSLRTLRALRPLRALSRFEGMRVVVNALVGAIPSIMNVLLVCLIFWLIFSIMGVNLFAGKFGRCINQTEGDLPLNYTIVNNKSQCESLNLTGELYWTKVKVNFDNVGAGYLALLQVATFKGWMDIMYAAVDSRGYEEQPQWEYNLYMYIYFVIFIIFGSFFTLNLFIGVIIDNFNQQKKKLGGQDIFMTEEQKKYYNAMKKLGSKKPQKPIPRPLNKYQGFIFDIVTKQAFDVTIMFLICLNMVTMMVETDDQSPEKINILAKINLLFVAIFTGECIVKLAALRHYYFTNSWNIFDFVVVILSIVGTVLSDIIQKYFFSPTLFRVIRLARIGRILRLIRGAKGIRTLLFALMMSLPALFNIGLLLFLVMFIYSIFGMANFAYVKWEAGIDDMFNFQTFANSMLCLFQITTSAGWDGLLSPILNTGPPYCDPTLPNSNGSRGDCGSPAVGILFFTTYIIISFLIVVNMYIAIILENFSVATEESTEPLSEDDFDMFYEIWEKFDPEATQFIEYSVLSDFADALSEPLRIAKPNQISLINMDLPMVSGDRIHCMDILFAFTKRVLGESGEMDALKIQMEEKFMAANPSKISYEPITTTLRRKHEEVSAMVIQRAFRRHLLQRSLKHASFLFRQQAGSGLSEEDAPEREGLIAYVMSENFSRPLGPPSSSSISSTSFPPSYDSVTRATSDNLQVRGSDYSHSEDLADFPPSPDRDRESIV

| Structure (SMILES) | IC50 [µM] |
| --- | --- |
| CSCC[C@@H]1NC(=O)[C@H](Cc2ccccc2)NC(=O)CNC(=O)[C@H](CC(C)C)NC(=O)[C@@H](NC(=O)[C@@H](N)CC(=O)O)CSSC[C@@H]2NC(=O)[C@@H]3CSSC[C@@H](C(=O)N[C@@H](CCCCN)C(=O)N[C@@H](Cc4ccc(O)cc4)C(=O)N[C@H](C(=O)N[C@@H](Cc4ccccc4)C(N)=O)C(C)C)NC(=O)[C@H](Cc4c[nH]c5ccccc45)NC(=O)[C@H](CCCCN)NC(=O)[C@H](Cc4cnc[nH]4)NC(=O)[C@H]([C@@H](C)O)NC(=O)[C@H](CCCNC(=N)N)NC(=O)[C@H](CO)NC(=O)[C@H](CSSC[C@H](NC(=O)[C@H](CCCCN)NC(=O)[C@H](CCCNC(=N)N)NC1=O)C(=O)N[C@@H](CO)C(=O)N1CCC[C@H]1C(=O)N[C@@H](CC(=O)O)C(=O)N[C@@H](CC(N)=O)C(=O)N[C@@H](CC(=O)O)C(=O)N[C@@H](CCCCN)C(=O)N3)NC(=O)[C@H](C(C)C)NC(=O)[C@H](CC(C)C)NC(=O)[C@H](CC(N)=O)NC(=O)[C@@H]1CCCN1C(=O)[C@H](CCCNC(=N)N)NC2=O (H-DCLGFMRKCSPDNDKCCRPNLVCSRTHKWCKYVF-NH2; disulfide 2-17, 9-23, 16-30) | > 2.7 |
| CC[C@H](C)[C@@H]1NC(=O)[C@@H]2CSSC[C@@H]3NC(=O)[C@H](C(C)C)NC(=O)[C@H](CC(C)C)NC(=O)[C@H](CC(N)=O)NC(=O)[C@@H]4CCCN4C(=O)[C@H](CCCNC(=N)N)NC(=O)[C@H](CSSC[C@H](NC(=O)[C@@H](N)CC(=O)O)C(=O)N[C@@H](CC(C)C)C(=O)NCC(=O)N[C@@H](Cc4cccc5ccccc45)C(=O)N[C@@H](CCSC)C(=O)N[C@@H](CCCNC(=N)N)C(=O)N[C@@H](CCCCN)C(=O)N2)NC(=O)[C@H](CSSC[C@@H](C(=O)N[C@@H](CCCCN)C(=O)N[C@@H](Cc2ccc(O)cc2)C(=O)N[C@H](C(=O)N[C@@H](Cc2ccccc2)C(N)=O)C(C)C)NC(=O)[C@H](Cc2c[nH]c4ccccc24)NC(=O)[C@H](CCCCN)NC(=O)[C@H](Cc2c[nH]cn2)NC(=O)[C@H]([C@@H](C)O)NC(=O)[C@H](CCCNC(=N)N)NC(=O)[C@H](CO)NC3=O)NC(=O)[C@H](CCCCN)NC(=O)[C@H](CC(=O)O)NC(=O)[C@H](CC(N)=O)NC(=O)[C@H](CC(=O)O)NC(=O)[C@@H]2CCCN2C1=O | > 5 |
| CC[C@H](C)[C@@H]1NC(=O)[C@@H]2CSSC[C@@H]3NC(=O)[C@H](C(C)C)NC(=O)[C@H](CC(C)C)NC(=O)[C@H](CC(N)=O)NC(=O)[C@@H]4CCCN4C(=O)[C@H](CCCNC(=N)N)NC(=O)[C@H](CSSC[C@H](NC(=O)[C@@H](N)CC(=O)O)C(=O)N[C@@H](CC(C)C)C(=O)NCC(=O)N[C@@H](Cc4ccccc4)C(=O)N[C@@H](CCSC)C(=O)N[C@@H](CCCNC(=N)N)C(=O)N[C@@H](CCCCN)C(=O)N2)NC(=O)[C@H](CSSC[C@@H](C(=O)N[C@@H](CCCCN)C(=O)N[C@@H](CCCNC(=N)N)C(=O)N[C@H](C(=O)N[C@@H](Cc2ccccc2)C(N)=O)C(C)C)NC(=O)[C@H](Cc2c[nH]c4ccccc24)NC(=O)[C@H](CCCCN)NC(=O)[C@H](Cc2cnc[nH]2)NC(=O)[C@H]([C@@H](C)O)NC(=O)[C@H](CCCNC(=N)N)NC(=O)[C@H](CO)NC3=O)NC(=O)[C@H](CCCCN)NC(=O)[C@H](CC(=O)O)NC(=O)[C@H](CC(N)=O)NC(=O)[C@H](CC(=O)O)NC(=O)[C@@H]2CCCN2C1=O (H-DCLGFMRKCIPDNDKCCRPNLVCSRTHKWCKRVF-NH2; disulfide 2-17, 9-23, 16-30) | > 5 |

Reference: ChEMBL document CHEMBL3797186, “Single Residue Substitutions That Confer Voltage-Gated Sodium Ion Channel Subtype Selectivity in the NaV1.7 Inhibitory Peptide GpTx-1” (J Med Chem, 2016)
